The text below walks through data of ChEMBL document CHEMBL3588823, “Design, synthesis and biological evaluation of novel 5-oxo-2-thioxoimidazolidine derivatives as potent androgen receptor antagonists” (Eur J Med Chem, 2015).

One assay has as its system LNCaP. Nature of the assay: Antiproliferative activity against human LNCAP cells after 3 days. The format is functional, cell-based. Put shortly:
(§1)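 LNCaP cells seeded at 10,000 per well in RPMI 1640 with 10% charcoal-stripped serum and 1% AAS, then held 3 days at 37 °C. Medium was then replaced with serial compound dilutions, either without DHT (agonism mode) or with DHT (antagonism mode).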

Assay [1] addresses T1, Androgen receptor (Homo sapiens, UniProt P10275).
T1 sequence (P10275 whole entry): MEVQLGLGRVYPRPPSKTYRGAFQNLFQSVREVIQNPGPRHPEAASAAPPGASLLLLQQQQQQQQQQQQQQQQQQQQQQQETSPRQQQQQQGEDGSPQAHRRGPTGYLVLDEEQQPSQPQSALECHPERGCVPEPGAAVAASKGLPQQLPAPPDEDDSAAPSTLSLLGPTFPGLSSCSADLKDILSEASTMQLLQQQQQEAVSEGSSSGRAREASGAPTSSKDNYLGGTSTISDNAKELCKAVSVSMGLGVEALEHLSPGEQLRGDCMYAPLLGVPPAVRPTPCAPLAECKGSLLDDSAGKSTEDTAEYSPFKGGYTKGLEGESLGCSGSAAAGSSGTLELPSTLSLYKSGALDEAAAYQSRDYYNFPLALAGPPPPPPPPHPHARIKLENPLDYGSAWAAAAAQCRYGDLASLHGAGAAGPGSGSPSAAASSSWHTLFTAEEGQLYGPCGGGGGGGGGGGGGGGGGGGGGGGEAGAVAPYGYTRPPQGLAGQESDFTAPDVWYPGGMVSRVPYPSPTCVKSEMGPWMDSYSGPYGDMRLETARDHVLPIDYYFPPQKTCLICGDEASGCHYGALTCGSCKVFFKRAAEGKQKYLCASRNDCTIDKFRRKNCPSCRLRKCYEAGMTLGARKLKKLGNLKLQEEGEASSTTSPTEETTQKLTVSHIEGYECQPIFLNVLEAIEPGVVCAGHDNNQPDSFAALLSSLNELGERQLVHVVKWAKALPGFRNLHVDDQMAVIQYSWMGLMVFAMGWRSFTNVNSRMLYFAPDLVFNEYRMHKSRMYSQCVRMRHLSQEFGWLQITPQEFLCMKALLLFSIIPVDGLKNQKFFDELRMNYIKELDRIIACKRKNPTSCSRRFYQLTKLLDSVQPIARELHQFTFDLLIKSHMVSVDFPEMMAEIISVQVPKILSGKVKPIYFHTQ
In words: Antagonist activity at androgen receptor (unknown origin).

Assay [2] addresses T1, Androgen receptor. Nature of the assay: Partial agonist activity at androgen receptor (unknown origin). The gist of the method:
as §1

[3] abbreviates: Homo sapiens, LNCaP, 72 h, read-out: IC50.

With `CNC(=O)c1ccc(N2C(=S)N(c3ccc(C#N)c(C(F)(F)F)c3)C(=O)C23CCOCC3)cc1F`, the IC50 (as a rule, the concentration that inhibits the measured activity by half) with LNCaP (setting [3]) turned out to be 0.54 µM. Also, at Androgen receptor [1], the inhibition constant (Ki) (usually a measure of affinity in units of concentration, obtained from inhibition or displacement) worked out at 0.126 µM.

As to `CNC(=O)c1ccc(N2C(=S)N(c3ccc(C#N)c(C(F)(F)F)c3)C(=O)C23CCN(C)CC3)cc1F`, in the assay with LNCaP (setting [3]), the IC50 is > 10 µM.

With `CNC(=O)c1ccc(N2CC(=O)N(c3ccc(C#N)c(C(F)(F)F)c3)C2=S)cc1F`, the 50% inhibitory concentration (IC50) in the assay on LNCaP (setting [3]) is > 10 µM.

As for `CNC(=O)c1ccc(N2C(=S)N(c3ccc(C#N)c(C(F)(F)F)c3)C(=O)[C@H]2C)cc1F`, the half-maximal inhibitory concentration (IC50) in the assay on LNCaP (setting [3]) turned out to be 1.51 µM. On Androgen receptor [2], this molecule yielded a Ki of 0.482 µM.

Turning to `CNC(=O)c1ccc(N2C(=S)N(c3ccc(C#N)c(C(F)(F)F)c3)C(=O)C2(C)COC)cc1F` (racemic), in the assay with LNCaP (setting [3]), the concentration for half-maximal inhibition (IC50) came out at 0.344 µM. Also, the affinity on Androgen receptor [1] corresponds to a Ki of 0.068 µM.

Take `CNC(=O)c1ccc(N2C(=S)N(c3ccc(C#N)c(C(F)(F)F)c3)C(=O)C2(C)COCc2ccccc2)cc1F` (racemic): the half-maximal inhibitory concentration (IC50) with LNCaP (setting [3]) worked out at 2.3 µM. On Androgen receptor [1], this molecule came in with an inhibition constant (Ki) of 0.514 µM.

Take `CCOC(=O)CC1(C)C(=O)N(c2ccc(C#N)c(C(F)(F)F)c2)C(=S)N1c1ccc(C(=O)NC)c(F)c1` (racemic): the IC50 in the assay with LNCaP (setting [3]) stood at 1.38 µM. For the same molecule, at Androgen receptor [1], the Ki was found to be 0.236 µM.

For `CNC(=O)c1ccc(N2C(=S)N(c3ccc(C#N)c(C(F)(F)F)c3)C(=O)C2(C)CC(=O)O)cc1F` (racemic), the half-inhibitory concentration (IC50) result in the assay on LNCaP (lncap) was “Not Active”. The Ki entry at Androgen receptor [1] is recorded as “Not Active”.

In the case of `CNC(=O)c1ccc(N2C(=S)N(c3ccc(C#N)c(C(F)(F)F)c3)C(=O)C23CCOC3)cc1F` (racemic), the IC50 in the assay on LNCaP (setting [3]) turned out to be 0.196 µM. Affinity at Androgen receptor [1] was put at a Ki of 0.0338 µM.

Regarding `CNC(=O)c1ccc(N2C(=S)N(c3ccc(C#N)c(C(F)(F)F)c3)C(=O)C2C)cc1F` (racemic), the half-maximal inhibitory concentration (IC50) with LNCaP (setting [3]) worked out at 0.944 µM. Moreover, the affinity on Androgen receptor [2] corresponds to a Ki of 0.257 µM.

Consider `CNC(=O)c1ccc(N2C(=S)N(c3cnc(C#N)c(C(F)(F)F)c3)C(=O)C23CCC3)cc1F` [APALUTAMIDE], for which, in the assay on LNCaP (setting [3]), the 50% inhibitory concentration (IC50) is 0.174 µM.

Turning to `CC(O)(CS(=O)(=O)c1ccc(F)cc1)C(=O)Nc1ccc(C#N)c(C(F)(F)F)c1` (stereo unspecified) [BICALUTAMIDE], the half-inhibitory concentration (IC50) with LNCaP (setting [3]) is 0.733 µM.

For `CNC(=O)c1ccc(N2C(=S)N(c3ccc(C#N)c(C(F)(F)F)c3)C(=O)C2(C)C)cc1F` [ENZALUTAMIDE], the half-inhibitory concentration (IC50) in the assay with LNCaP (setting [3]) was 0.127 µM.
